MEKK3 PB1 HTS – modulators of MEKK3-MEK5 PB1 binding, primary screen, biochemical, wildtype MEKK3, multiplex bead flow cytometry, Alexa488-MEK5 | Mitogen-activated protein kinase kinase kinase 3 (Homo sapiens), Q99759 | bead-based flow cytometry, Alexa488-MEK5 binding to MEKK3; actives lie on both sides; 0 = blocked by unlabeled MEK5, 100 = vehicle | binding response (% of control), % at 10 µM | 290,000 compounds, 1.4% hits;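 active = binding response more than 3 SD above or below the average of its plate-row segment, actives on both sides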;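 also: Alexa488 bead fluorescence after subtracting the streptavidin-only scavenger bead signal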
Target sequence (Q99759 whole entry, looked up): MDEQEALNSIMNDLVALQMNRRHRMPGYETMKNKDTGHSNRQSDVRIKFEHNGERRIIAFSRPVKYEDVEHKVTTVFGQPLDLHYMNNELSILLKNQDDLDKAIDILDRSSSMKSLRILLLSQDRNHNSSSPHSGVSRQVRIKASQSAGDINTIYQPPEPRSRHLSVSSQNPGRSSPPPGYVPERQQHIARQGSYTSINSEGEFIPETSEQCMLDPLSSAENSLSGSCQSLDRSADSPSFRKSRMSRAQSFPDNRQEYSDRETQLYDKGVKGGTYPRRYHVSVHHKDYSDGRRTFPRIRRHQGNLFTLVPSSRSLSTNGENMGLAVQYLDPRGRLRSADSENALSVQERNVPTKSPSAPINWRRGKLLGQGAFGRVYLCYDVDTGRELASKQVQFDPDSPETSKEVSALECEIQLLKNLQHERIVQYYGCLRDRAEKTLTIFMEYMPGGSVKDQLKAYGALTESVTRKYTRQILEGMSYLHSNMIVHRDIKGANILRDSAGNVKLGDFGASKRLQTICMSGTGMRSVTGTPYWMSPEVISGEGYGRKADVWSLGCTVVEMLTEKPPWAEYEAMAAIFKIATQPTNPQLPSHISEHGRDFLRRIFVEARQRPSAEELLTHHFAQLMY
MEKK2mut PB1 HTS – MEK5 binding signal on mutant MEKK2 PB1, primary screen, biochemical, multiplex bead flow cytometry, Alexa488-MEK5; Alexa488-MEK5 binding to MEKK2 mutant; percent response, % at 10 µM; 290,000 compounds, 0.35% hits; in the data active = percent response above about 24%, passing the limit was not always enough
MEKK2 WT-MEK5 – modulators of MEK5 binding to wildtype MEKK2, primary screen, biochemical, multiplex bead flow cytometry, Alexa488-MEK5; Alexa488-MEK5 binding to MEKK2 WT; actives lie on both sides; binding response (% of control), % at 10 µM; 290,000 compounds, 1.1% hits; in the data active = binding response below about 67% or above about 130%
VIM-2 inhibitor – VIM-2 metallo-beta-lactamase inhibitors, primary screen, biochemical, epi-absorbance readout, Pseudomonas aeruginosa enzyme; purified VIM-2, nitrocefin hydrolysis, epi-absorbance fluorescence; inhibition, % at 5.6 µM; 290,000 compounds, 0.89% hits;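 active = inhibition above the mean of all tested compounds plus 3 SD, cutoff set per screening run, cut at about 7.5% in these data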;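 also: red hydrolysis product quenches plate fluorescence so inhibitors raise well fluorescence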
IMP-1 inhibitor – IMP-1 metallo-beta-lactamase inhibitors, primary screen, biochemical, epi-absorbance readout, Pseudomonas aeruginosa enzyme | purified IMP-1, nitrocefin hydrolysis, epi-absorbance fluorescence | inhibition, % at 5.6 µM | 290,000 compounds, 0.45% hits | AID 1556, 2009;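 active = inhibition above the mean plus 3 SD of all compounds in the same screening run, cut at about 4.5% in these data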
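Assay system: purified recombinant IMP-1 beta-lactamase. Input: IMP-1 0.2 nM before substrate addition. Buffer or medium: Zinc- and detergent-supplemented HEPES buffer, pH 7.1. Schedule: 25 °C, 15 min preincubation, 25 min reaction. Signal: Epi-absorbance fluorescence, 480 nm excitation, 530 nm emission. Evaluation: percent inhibition from optical density relative to buffer-blank wells.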
Each line names hits and unclear results; the compound was inactive in the other large screens. An excerpt weighted towards active compounds, which were near 3.4% of everything screened.

Cc1nc(SCC(=O)c2ccccc2)c(C#N)c(-c2ccco2)c1C(=O)NCc1ccco1	IMP-1 inhibitor 5.0
CCN1CCN(CCCNC(=O)c2ccc(/C=C3/Sc4ccccc4N(Cc4ccccc4F)C3=O)cc2)CC1	MEKK2 WT-MEK5 177.0
COc1ccc(OCC(=O)N/N=C/c2ccc(N(C)C)cc2)cc1	none
COc1ccc(CCNCc2ccc(OCc3ccccc3)cc2)cc1	MEKK2 WT-MEK5 136.0
O=C(CN1C(=O)/C(=C/c2ccco2)SC1=S)NC1CCS(=O)(=O)C1 (stereo not drawn)	IMP-1 inhibitor 5.6
CCCCCCC(=O)OCC(=O)c1ccc2c(c1)NC(=O)CO2	none
CCOC(=O)C1C(=O)C=C(/C=C/c2ccc(N(C)C)cc2)CC1c1ccccc1 (stereo not drawn)	MEKK2mut PB1 HTS 51, MEKK2 WT-MEK5 42
O=[N+]([O-])c1ccc(N/N=C\c2ccccc2OCc2ccccc2)cc1	MEKK2 WT-MEK5 9.0
Cc1ccc(NC2c3ncccc3C(=O)N2Cc2cccs2)cc1C (stereo not drawn)	none
Cn1c(=O)c(N)c2c3c(c(Br)ccc31)C(=O)c1ccccc1-2	VIM-2 inhibitor 8.4
CCOC(=O)C1CCN(c2cc3c(cc2NC(=O)c2ccccc2F)n(C)c(=O)n3C)CC1	IMP-1 inhibitor 17.6
O=c1c(N2CCOCC2)nsn1Cc1ccccc1	IMP-1 inhibitor 6.0 (no result: MEKK3 PB1 HTS, MEKK2mut PB1 HTS, MEKK2 WT-MEK5)
CC(=O)Nc1cc(C)nn1-c1nc(C)cc(C)n1	VIM-2 inhibitor 9.3
CCN1CCN(CCCNC(=O)c2ccc(/C=C3/Oc4ccccc4N(Cc4cccc(C)c4)C3=O)cc2)CC1	MEKK2mut PB1 HTS 34.0, MEKK2 WT-MEK5 169.0
O=C(CC(=O)N/N=C/c1ccc(F)cc1)N/N=C/c1ccc(F)cc1	none
Clc1ccc(OCCn2ccnc2)c(Cl)c1	none
O=C(CSCc1ccccc1)N1CCN(c2ccccc2)CC1	none
CCOC(=O)c1c(-c2ccc(OC)cc2)oc2cc(Br)c(O)cc12	none
Cc1ccc(Nc2cc(C)nn2-c2nc(C)cc(C)n2)cc1	VIM-2 inhibitor 7.8
CCOC(=O)c1c(NC(=O)CN2C(=O)NC3(CCCCC3)C2=O)sc(C)c1-c1ccc(C)cc1	none
CCCCc1oc2ccccc2c1C(=O)c1cc(I)c(OCCN(CC)CC)c(I)c1	MEKK2mut PB1 HTS 51, MEKK2 WT-MEK5 163 (no result: IMP-1 inhibitor)
Cc1cc(Oc2ccccc2)nc(SCC(=O)Nc2ccc(Cl)cc2Cl)n1	IMP-1 inhibitor 46
O=Cc1cc2ccccc2nc1SCc1ccc(Cl)c(Cl)c1	IMP-1 inhibitor 4.7
Cc1ccc(-c2nn3c(C)nnc3c3ccccc23)cc1S(=O)(=O)NC(C)c1ccccc1 (stereo not drawn)	none
O=C(NC(=S)Nc1ccc(N2CCOCC2)cc1)c1cccc([N+](=O)[O-])c1	none
O=C(Nc1cccc(C(=O)N2CCN(Cc3ccccc3)CC2)c1)c1ccccc1	none
O=C(c1ccc(Cl)c([N+](=O)[O-])c1)N(Cc1ccc(F)cc1)C1CCS(=O)(=O)C1 (stereo not drawn)	none
O=C(NCCCn1ccnc1)/C(=C\c1cccnc1)NC(=O)c1ccco1	none
CCOCC(=O)Nc1c(C(=O)Nc2ccc(OC)cc2OC)oc2ccccc12	none
COc1ccc(N2CCN(C(=O)C(=O)c3cn(CC(=O)N4CCCCCC4)c4ccccc34)CC2)cc1	MEKK2 WT-MEK5 -5.0
O=C(CSc1ncnc2scc(-c3ccccc3)c12)Nc1ccc(C(=O)O)cc1	none
CCOc1cc(CNc2ncc(-c3ccc(OC)cc3)n2C)ccc1O	IMP-1 inhibitor 4.8
Cc1cc(C)c(NC(=O)CSc2nnc(SCC(=O)Nc3c(C)cc(C)cc3C)n2N)c(C)c1	IMP-1 inhibitor 7.2
[O-]/C(=C(\C(=S)NCc1ccco1)[n+]1ccccc1)c1ccccc1Br	IMP-1 inhibitor 4.8
O=C(O)c1sccc1S(=O)(=O)N1CCN(c2ccc(C(F)(F)F)cn2)CC1	none
CCC(C)(C)c1ccc(OCCCC[n+]2cccc(C)c2C)c(C(C)(C)CC)c1	MEKK2 WT-MEK5 170.0

Source: PubChem (several laboratories)
